ChEMBL document CHEMBL5321263, “Metabolomics-Guided Discovery, Isolation, Structure Elucidation, and Bioactivity of Myropeptins C-E from Myrothecium inundatum” (J Nat Prod, 2023)
≈ marks a conversion by molar mass, not a printed value. Calls of active or inactive are those of the source. The calls are words filed in the database; no cut-off is given here. Where a SMILES comes first, the peptide text is derived from it. [ ]: non-standard residue; d: D form. The star is where a group is joined. Lauroyl = CCCCCCCCCCCC(=O)*; Decanoyl = CCCCCCCCCC(=O)*; Aib = CC(C)(N)C(=O)O; βAla = NCCC(=O)O

Assays:
MDA-MB-231 = assay: Antiproliferative activity against human MDA-MB-231 cells measured after 24 hrs by MTT assay; assay type: functional, cell-based; settings: MDA-MB-231, 24 h
Outline: (§1)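 MTT read-out after 24 h; HCT-116 (7000 cells/well) or MDA-MB-231 (8000 cells/well) in DMEM with 10% FBS, 37 °C, 5% CO2, plated overnight before dosing; MTT 0.5 mg/ml final, 2 h at 37 °C; formazan dissolved in DMSO, A550; vehicle (0.5% DMSO) set as 100% growth; biological triplicates, two technical replicates.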

[1] = Hemolytic activity in sheep erythrocytes assessed as hemolysis incubated for 1 hr by microplate reader based analysis; assay type: toxicity, cell-based, Ovis aries, Erythrocyte
Outline: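 Defibrinated sheep blood washed 3× in PBS, diluted 1:500 (~8×10^7 cells/mL); 190 μL suspension plus 10 μL 20-fold compound stock in PBS + 0.5% DMSO, 1 h at 37 °C; centrifuged, supernatant OD450; 0.1% Triton X-100 positive control; three independent experiments.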

[2] = Toxicity in zebra fish AB embryo assessed as mortality at 50 uM incubated for 48 hrs relative to control; design: species or system Danio rerio; settings: zebrafish, read-out: Activity
HCT-116 = assay: Antiproliferative activity against human HCT-116 cells measured after 24 hrs by MTT assay; assay type: functional, cell-based; settings: HCT-116, 24 h; outline: as §1
[3] = Toxicity in zebra fish AB embryo assessed as mortality incubated for 48 hrs; design: species or system Danio rerio; settings: zebrafish
Staphylococcus aureus [4] = assay: Antimicrobial activity against multidrug resistant Staphylococcus aureus ATCC BAA-44 measured after 16 hrs by CLSI protocol based method; assay type: functional
Staphylococcus aureus [5] = assay: Antimicrobial activity against Staphylococcus aureus ATCC 25923 measured after 16 hrs by CLSI protocol based method; assay type: functional
Staphylococcus aureus [6] = assay: Antimicrobial activity against methicillin resistant Staphylococcus aureus ATCC BAA41 measured after 16 hrs by CLSI protocol based method; assay type: functional
[Candida] auris = Antimicrobial activity against Candida auris CDCB11903 measured after 16 hrs by CLSI protocol based method; assay type: functional; settings: Candidozyma auris
OVCAR-8 = assay: Antiproliferative activity against human OVCAR-8 cells measured after 24 hrs by MTT assay; assay type: functional; settings: read-out: LC50 (the source's name)
[7] = Toxicity in zebra fish AB embryo assessed as mortality at 10 uM incubated for 48 hrs relative to control; design: species or system Danio rerio; settings: zebrafish, read-out: Activity
[8] = Toxicity in human SK-MEL-5 cells assessed as calcium influx-mediated cell rupture at 16 uM measured upto 120 secs by fluorescence based analysis; settings: sk-mel-5, 2 min, time < 120 sec
SK-MEL-5 [9] = assay: Induction of apoptosis in human SK-MEL-5 cells assessed as membrane blebbing at 1 uM measured after 30 mins by confocal microscopy based analysis; assay type: functional, cell-based
Outline: (§2)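 SK-Mel-5 on poly-L-lysine-coated coverslips, 24 h; 30 min at 37 °C with 2 μM MitoOrange, 0.1% Hoechst 33342 and 1 μM compound, 0.1% DMSO or 50 μM FCCP; washed in warm PBS with CaCl2/MgCl2; confocal imaging, 20x objective, transmitted light plus MitoOrange CMTMRos and Hoechst channels.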

SK-MEL-5 [10] = assay: Induction of mitochondrial membrane potential in human SK-MEL-5 cells assessed as reduction in accumulation of dye at 1 uM measured after 30 mins by […] staining based confocal microscopy analysis; assay type: functional, cell-based; outline: as §2
SK-MEL-5 [11] = assay: Induction of apoptosis in human SK-MEL-5 cells assessed as early apoptosis at 1 to 4 uM measured after 3 hrs by Annexin V-FITC/propidium iodide staining based flow cytometric analysis; assay type: functional, cell-based; settings: dose 1-4 µM
Outline: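 SK-Mel-5 (1 × 10^6 cells per T25) grown 24 h, then treated 3 h in medium at 1 or 4 μM; 0.5% DMSO vehicle, 5 μM camptothecin control; trypsinised, washed, stained with FITC-annexin V and propidium iodide 15 min at RT in the dark, analysed by flow cytometry within 1 h.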

SK-MEL-5 [12] = assay: Induction of calcium influx in human SK-MEL-5 cells assessed as increase in fluorescence at 1 to 4 uM measured upto 120 secs by fluorescence based assay; assay type: functional, cell-based; settings: dose 1-4 µM, time <= 120.0 sec

| Compound | IC50 (MDA-MB-231) [µM] | IC50 at 1 h [1] [µM] | IC50 (HCT-116) [µM] | MIC (Staphylococcus aureus [4]) [µg/mL] | MIC (Staphylococcus aureus [5]) [µg/mL] | MIC (Staphylococcus aureus [6]) [µg/mL] | MIC ([Candida] auris) [µg/mL] | also measured |
| --- | --- | --- | --- | --- | --- | --- | --- | --- |
| CCCCCCCCCC(=O)NC(C)(C)C(=O)N1CCC[C@H]1C(=O)NC(C)(C)C(=O)NC(C)(C)C(=O)N1CCC[C@H]1C(=O)NC(C)(C)C(=O)NC(C)(C)C(=O)N1CCC[C@H]1C(=O)N[C@@H](C)C(=O)NC(C)(C)C(=O)NCCC(=O)N[C@@H](C)C(=O)NC(C)(C)C(=O)NC(C)(C)C(=O)NCCC(=O)NC(C)(C)C(=O)NC(C)(C)C(=O)NC(C)(C)C(=O)N[C@@H](C)C(=O)NCCC(=O)O (Decanoyl-[Aib]P[Aib][Aib]P[Aib][Aib]PA[Aib][βAla]A[Aib][Aib][βAla][Aib][Aib][Aib]A[βAla]-OH) [listing 1 of 2 here] | 9.2 | 7 | 5.2 | – | – | – | – | mortality at 48 h, 50 µM [2]: 100%; EC50 at 48 h [3]: 30 µM |
| CCCCCCCCCC(=O)NC(C)(C)C(=O)N1CCC[C@H]1C(=O)NC(C)(C)C(=O)NC(C)(C)C(=O)N1CCC[C@H]1C(=O)NC(C)(C)C(=O)NC(C)(C)C(=O)N1CCC[C@H]1C(=O)NC(C)(C)C(=O)NC(C)(C)C(=O)NCCC(=O)N[C@@H](C)C(=O)NC(C)(C)C(=O)NC(C)(C)C(=O)NCCC(=O)NC(C)(C)C(=O)NC(C)(C)C(=O)NC(C)(C)C(=O)N[C@@H](C)C(=O)NCCC(=O)O (Decanoyl-[Aib]P[Aib][Aib]P[Aib][Aib]P[Aib][Aib][βAla]A[Aib][Aib][βAla][Aib][Aib][Aib]A[βAla]-OH) [listing 1 of 2 here] | – | – | – | 16 (≈ 8.69 µM) | 16 (≈ 8.69 µM) | 16 (≈ 8.69 µM) | 16 (≈ 8.69 µM) | – |
| CCCCCCCCCCCC(=O)NC(C)(C)C(=O)N1CCC[C@H]1C(=O)NC(C)(C)C(=O)NC(C)(C)C(=O)N1CCC[C@H]1C(=O)NC(C)(C)C(=O)NC(C)(C)C(=O)N1CCC[C@H]1C(=O)NC(C)(C)C(=O)NC(C)(C)C(=O)NCCC(=O)N[C@@H](C)C(=O)NC(C)(C)C(=O)NC(C)(C)C(=O)NCCC(=O)NC(C)(C)C(=O)NC(C)(C)C(=O)NC(C)(C)C(=O)N[C@@H](C)C(=O)NCCC(=O)O (Lauroyl-[Aib]P[Aib][Aib]P[Aib][Aib]P[Aib][Aib][βAla]A[Aib][Aib][βAla][Aib][Aib][Aib]A[βAla]-OH) [listing 1 of 2 here] | – | – | – | 8 (≈ 4.28 µM) | 4 (≈ 2.14 µM) | 8 (≈ 4.28 µM) | 16 (≈ 8.56 µM) | – |
| CCCCCCCCCCCC(=O)NC(C)(C)C(=O)N1CCC[C@H]1C(=O)NC(C)(C)C(=O)NC(C)(C)C(=O)N1CCC[C@H]1C(=O)NC(C)(C)C(=O)NC(C)(C)C(=O)N1CCC[C@H]1C(=O)N[C@@H](C)C(=O)NC(C)(C)C(=O)NCCC(=O)N[C@@H](C)C(=O)NC(C)(C)C(=O)NC(C)(C)C(=O)NCCC(=O)NC(C)(C)C(=O)NC(C)(C)C(=O)NC(C)(C)C(=O)N[C@@H](C)C(=O)NCCC(=O)O [listing 1 of 2 here] | – | – | – | 4 (≈ 2.16 µM) | 4 (≈ 2.16 µM) | 4 (≈ 2.16 µM) | 4 (≈ 2.16 µM) | CC50 (OVCAR-8): > 16 µM |
| CCCCCCCCCCCC(=O)NC(C)(C)C(=O)N1CCC[C@H]1C(=O)NC(C)(C)C(=O)NC(C)(C)C(=O)N1CCC[C@H]1C(=O)NC(C)(C)C(=O)NC(C)(C)C(=O)N1CCC[C@H]1C(=O)NC(C)(C)C(=O)NC(C)(C)C(=O)NCCC(=O)N[C@@H](C)C(=O)NC(C)(C)C(=O)NC(C)(C)C(=O)NCCC(=O)NC(C)(C)C(=O)NC(C)(C)C(=O)NC(C)(C)C(=O)N[C@@H](C)C(=O)NCCC(=O)O (Lauroyl-[Aib]P[Aib][Aib]P[Aib][Aib]P[Aib][Aib][βAla]A[Aib][Aib][βAla][Aib][Aib][Aib]A[βAla]-OH) [listing 2 of 2 here] | 11.1 | 2 | 9.5 | – | – | – | – | – |
| CC[C@H](C)C[C@H](C)CCCCCCCCC(=O)N[C@H]1C[C@@H](O)[C@@H](NCCN)NC(=O)[C@@H]2[C@@H](O)CCN2C(=O)[C@H]([C@H](O)CCN)NC(=O)[C@H]([C@H](O)[C@@H](O)c2ccc(O)cc2)NC(=O)[C@@H]2C[C@@H](O)CN2C(=O)[C@H]([C@@H](C)O)NC1=O [CASPOFUNGIN] | – | – | – | – | – | – | 2 (≈ 1.83 µM) | – |
| CCCCCCCCCC(=O)NC(C)(C)C(=O)N1CCC[C@H]1C(=O)NC(C)(C)C(=O)NC(C)(C)C(=O)N1CCC[C@H]1C(=O)NC(C)(C)C(=O)NC(C)(C)C(=O)N1CCC[C@H]1C(=O)N[C@@H](C)C(=O)NC(C)(C)C(=O)NCCC(=O)N[C@@H](C)C(=O)NC(C)(C)C(=O)NC(C)(C)C(=O)NCCC(=O)NC(C)(C)C(=O)NC(C)(C)C(=O)NC(C)(C)C(=O)N[C@@H](C)C(=O)NCCC(=O)O (Decanoyl-[Aib]P[Aib][Aib]P[Aib][Aib]PA[Aib][βAla]A[Aib][Aib][βAla][Aib][Aib][Aib]A[βAla]-OH) [listing 2 of 2 here] | – | – | – | 16 (≈ 8.76 µM) | 16 (≈ 8.76 µM) | 16 (≈ 8.76 µM) | 16 (≈ 8.76 µM) | – |
| NC[C@H]1O[C@H](O[C@H]2[C@H](O)[C@@H](O[C@H]3O[C@H](CO)[C@@H](O)[C@H](N)[C@H]3O)[C@H](N)C[C@@H]2N)[C@H](O)[C@@H](O)[C@@H]1O [KANAMYCIN] | – | – | – | – | 1 (≈ 2.06 µM) | – | – | – |
| CCCCCCCCCCCC(=O)NC(C)(C)C(=O)N1CCC[C@H]1C(=O)NC(C)(C)C(=O)NC(C)(C)C(=O)N1CCC[C@H]1C(=O)NC(C)(C)C(=O)NC(C)(C)C(=O)N1CCC[C@H]1C(=O)N[C@@H](C)C(=O)NC(C)(C)C(=O)NCCC(=O)N[C@@H](C)C(=O)NC(C)(C)C(=O)NC(C)(C)C(=O)NCCC(=O)NC(C)(C)C(=O)NC(C)(C)C(=O)NC(C)(C)C(=O)N[C@@H](C)C(=O)NCCC(=O)O [listing 2 of 2 here] | 1.5 | 1.5 | 1.2 | – | – | – | – | mortality at 48 h, 10 µM [7]: 100%; Activity [8]: Toxic; EC50 at 48 h [3]: 5 µM |
| COc1cccc2c1[C@H](OC)[C@]13O[C@@]1(C2=O)[C@H](O)[C@H](C)[C@@](O)(C(=O)[C@@H]1O[C@H]1C)[C@@H]3O | 0.6 | – | 1.3 | – | – | – | – | – |
| CCCCCCCCCCCC(=O)NC(C)(C)C(=O)N1CCC[C@@H]1C(=O)NC(C)(C)C(=O)NC(C)(C)C(=O)N1CCC[C@@H]1C(=O)NC(C)(C)C(=O)NC(C)(C)C(=O)N1CCC[C@H]1C(=O)N[C@@H](C)C(=O)NC(C)(C)C(=O)NCCC(=O)N[C@@H](C)C(=O)NC(C)(C)C(=O)NC(C)(C)C(=O)NCCC(=O)NC(C)(C)C(=O)NC(C)(C)C(=O)NC(C)(C)C(=O)N[C@@H](C)C(=O)NCCC(=O)O | – | – | – | – | – | – | – | Activity (SK-MEL-5 [9]): inactive; Activity (SK-MEL-5 [10]): Active; Activity (SK-MEL-5 [11]): Active |
| CCCCCCCCCC(=O)NC(C)(C)C(=O)N1CCC[C@H]1C(=O)NC(C)(C)C(=O)NC(C)(C)C(=O)N1CCC[C@H]1C(=O)NC(C)(C)C(=O)NC(C)(C)C(=O)N1CCC[C@H]1C(=O)NC(C)(C)C(=O)NC(C)(C)C(=O)NCCC(=O)N[C@@H](C)C(=O)NC(C)(C)C(=O)NC(C)(C)C(=O)NCCC(=O)NC(C)(C)C(=O)NC(C)(C)C(=O)NC(C)(C)C(=O)N[C@@H](C)C(=O)NCCC(=O)O (Decanoyl-[Aib]P[Aib][Aib]P[Aib][Aib]P[Aib][Aib][βAla]A[Aib][Aib][βAla][Aib][Aib][Aib]A[βAla]-OH) [listing 2 of 2 here] | 8.2 | 10 | 6.1 | – | – | – | – | – |
| C[C@H](CCC(=O)O)C[C@H](C)C[C@H](C)C(=O)/C=C(\O)[C@H](C)C[C@H](C)C/C=C/[C@@H](C)[C@@H](O)[C@@H](C)[C@@H](O)C[C@@H]1CC[C@@](C)([C@H]2CC[C@@](C)([C@@H](C)O)O2)O1 | – | – | – | – | – | – | – | Activity (SK-MEL-5 [12]): Active |
